Screening data (PubChem)
In the library only some 1.9% were active in any assay of this set; here they are far more common.
Rce1 inhib = inhibitors of yeast Ras-converting enzyme | yeast membranes, quenched prenylated peptide cleavage fluorescence | calls only | actives 0.27% (n = 290,000) | AID 2563;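 active means fall in fluorescence gain of 50% or more versus controls, with final raw signal at or below 3038400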;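 further: plate controls were neutral control wells for no effect and wells lacking membranes for full effect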
Target sequence (Q03530 whole entry, looked up): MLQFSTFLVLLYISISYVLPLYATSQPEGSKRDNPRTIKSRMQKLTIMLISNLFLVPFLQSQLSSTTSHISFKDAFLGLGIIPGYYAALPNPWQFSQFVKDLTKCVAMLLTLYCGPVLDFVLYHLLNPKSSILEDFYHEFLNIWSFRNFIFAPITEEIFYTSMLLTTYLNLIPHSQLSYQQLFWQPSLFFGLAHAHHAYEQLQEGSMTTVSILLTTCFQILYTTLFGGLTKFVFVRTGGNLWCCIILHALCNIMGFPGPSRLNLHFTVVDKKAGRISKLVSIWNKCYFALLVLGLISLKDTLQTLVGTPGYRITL
proKLK7 act = activators of human kallikrein-7 zymogen; activation, % at 7 µM; AID 652039; P49862; actives 0.9% (n = 370,000); purified proKLK7, EDANS-DABCYL substrate fluorescence; 100% is mature enzyme control, 0% vehicle;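 active means activation above the mean of all tested compounds plus 3 SD, computed per campaign excluding outliers beyond control limits, cut at about 13% in these data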
Target sequence (P49862 whole entry, looked up): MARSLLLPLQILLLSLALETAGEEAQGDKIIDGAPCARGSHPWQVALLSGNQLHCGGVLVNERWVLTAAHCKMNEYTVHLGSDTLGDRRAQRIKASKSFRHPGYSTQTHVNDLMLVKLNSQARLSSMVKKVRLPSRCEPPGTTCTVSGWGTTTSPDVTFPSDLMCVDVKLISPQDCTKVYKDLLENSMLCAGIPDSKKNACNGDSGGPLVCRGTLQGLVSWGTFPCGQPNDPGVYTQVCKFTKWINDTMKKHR
CR mimetic SO = lowers age-related superoxide in aged yeast cells; S. cerevisiae aged cells, superoxide DHE fluorescence; active compounds read low; superoxide response (% of plate mean), % at 10 µM; actives 0.18% (n = 330,000); AID 2690;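 active means superoxide response under a set limit, about three screen SD below normal, cut at about 65% in these data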;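 further: yeast aged for seven days with compound at 30 °C before DHE staining; 100% = average MFI of all compound-treated wells on the plate with controls excluded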
T cell HTS = T cell immune modulators affecting CD8 T cell-vesicle binding. 2C CD8+ T cell-vesicle binding, flow cytometry; active compounds read low. actives 0.068% (n = 330,000). response (vesicle binding), % at 7 µM. AID 2052;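 active means response, share of CD8 T cells binding vesicles, and their 90th percentile fluorescence all below set limits, cut at about 80% in these data, passing the limit was not always enough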;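 further: values below 100% mean blocked vesicle binding to the CD8+ T cells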
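Material: murine 2C transgenic CD8+ T lymphocytes / Also added: QL9-peptide-loaded Drosophila micro-vesicles bearing Ld, ICAM-1 and B7-1 / Schedule: binding step 1.5 h, 37 °C, antibody labelling 20 min, ice / Signal: flow cytometry, PE anti-B7-1 (FL2) versus Alexa647 anti-CD8 (FL8), PFA-fixed / Evaluation: percent CD8+ FL2 mean versus row control / Benchmarks: naked versus QL9-loaded vesicles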
V-ATPase pHluor = yeast V-ATPase proton transport regulation by pHLuorin. response, % at 10 µM. AID 504577. S. cerevisiae, pHLuorin cytosolic pH fluorescence. actives 0.37% (n = 350,000); in the data active means response mostly above about 7.3%, no sharp cut-off; inactive means mostly below about 5.4%; further: actives read high
MIN6 prolif = MIN6 beta-cell proliferation induction | MIN6 cells proliferation, ATPlite luminescence, 48 h; cells starved in 0.2% serum; 100% = growth in 10% serum | proliferation, % at 10 µM | actives 0.29% (n = 330,000);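 active means compounds whose signal lies at least 3.5 SD above the mean of all wells on their plate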;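 further: 0% = DMSO-treated cells in low-serum medium and 100% = 10% serum control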
KLK7 act conf = confirmation of human kallikrein-7 zymogen activators; shares compounds with proKLK7 act; AID 686949; activation, % at 7 µM; actives 68% (n = 3,200); purified proKLK7, EDANS-DABCYL substrate fluorescence; scaled: vehicle 0, mature enzyme 100;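 active means activation, as change over the incubation, above the mean of all tested compounds plus 3 SD, cut at about 13% in these data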
EDANS-DABCYL int = optically interferes with EDANS-DABCYL signal, flagging KLK7 hits; shares compounds with proKLK7 act; activation, % at 7 µM; AID 686952; EDANS-DABCYL substrate fluorescence interference, no enzyme, 4 h; solvent 0%, active enzyme control 100%; actives 80% (n = 3,200);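 active means activation above the all-compound mean plus 3 SD, ignoring values outside control-based bounds, cut at about 4.8% in these data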;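 further: value is the 4 h activation minus the activation read at time zero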
Numbers without * were called inactive; i = inactive; . = no result given; + = active, no number.

SMILES | Rce1 inhib | proKLK7 act | CR mimetic SO | T cell HTS | V-ATPase pHluor | MIN6 prolif | KLK7 act conf | EDANS-DABCYL int
COCc1ccc(C(=O)N2CCCC(C(=O)c3ccc(SC)cc3)C2)o1 (stereo unspecified) | i | -0.3 | 98.7 | 385.7 | 3.4 | -1.6 | . | .
COCCNc1cc(C)c(C#N)c2nc3ccccc3n12 | i | 37.3* | 98.7 | 133.5 | 1.4 | -2.4 | 34.4* | 46.0*
CCOc1ccc(NC(=O)CN(C)C(=O)c2cc3c(s2)CCC3)cc1OCC | . | -0.9 | . | . | -7.0 | . | . | .
Cc1cc(=O)oc2cc3c(cc12)OCCN3 | i | 67.4* | 87.9 | 393.2 | 4.7 | -1.9 | 76.3* | 82.6*
CCCNS(=O)(=O)c1ccc(CCC(=O)NCCc2ccc(OC)c(OC)c2)cc1 | i | -0.3 | 97.3 | 285.0 | -3.9 | 3.5 | . | .
CC[C@]12c3[nH]c4cc(-c5ccco5)ccc4c3CCN1C(=O)[C@@H](CC(=O)NCCc1ccccn1)C[C@@H]2C(=O)N1CCN(C(=O)c2ccco2)CC1 | . | 150.9* | 110.2 | . | -1.5 | . | 119.4* | 137.9*
N#CCc1nn2c(-c3ccccc3)ccnc2c1C#N | i | 14.9* | 119.5 | 175.6 | 3.9 | 0.0 | 8.3 | 4.7*
O=c1c2cc(N3CCOCC3)ccc2[nH]c(=S)n1CCCN1CCCCCC1 | i | 103.7* | 123.1 | 431.4 | -2.2 | -1.6 | 44.0* | 40.8*
CC1=C(C(=O)Nc2ccc(F)cc2)C(c2ccncc2)C2=C(CCCC2=O)N1 (stereo unspecified) | i | 3.5 | 104.4 | 470.4 | -7.4 | -1.9 | . | .
Cc1nc2[nH]c(=O)c3c(n2n1)NC1=C(C(=O)CC(C)(C)C1)C3c1ccccc1 (stereo unspecified) | i | 46.7* | 104.4 | 472.3 | -3.0 | -1.1 | 8.1 | 10.6*
COc1cc(NC(=O)c2ccc3c(c2)S(=O)(=O)N=C2CCCCCN23)cc(OC)c1 | i | 15.2* | 106.4 | 273.4 | -0.7 | 2.6 | 6.5 | 1.0
OCCN1CCN(c2nc(-c3ccccc3)c3cc(Cl)ccc3n2)CC1 | i | 8.3 | 101.3 | 381.8 | 0.3 | -4.2 | . | .
N#Cc1c(N)n(-c2cccc(C(=O)O)c2)c2nc3ccccc3nc12 | i | 61.8* | 100.0 | 156.7 | 4.4 | -1.3 | 68.1* | 65.1*
CN[C@H]1C[C@@H](c2ccccc2Br)N(C(C)=O)C[C@H]1CO | . | 0.4 | . | . | . | . | . | .
Oc1ccc(Br)cc1-c1nc2cnccn2c1NC1CCCCC1 | i | -15.4 | 91.7 | 271.1 | 2.3 | -4.2 | . | .
Cc1nc(C(=O)NNC(=O)Nc2ccccc2)cs1 | i | 15.5* | 95.5 | 682.7 | 0.1 | -1.3 | -0.6 | -0.5
O=C1Nc2ccc(S(=O)(=O)NCCCO)c3cccc1c23 | i | 63.6* | 93.0 | 158.5 | 3.3 | -1.3 | 82.9* | 86.4*
CCC1=C(CC2NCCc3ccccc32)CC2c3cc(OC)c(OC)cc3CCN2C1 (stereo unspecified) | . | 18.8* | . | . | 1.2 | . | 1.7 | 2.0
COc1ccc(OC)c2c(N3CCN(C)CC3)cc(C(F)(F)F)nc12 | i | 13.2* | 93.5 | 145.8 | -4.5 | -0.2 | 8.7 | 15.0*
COCCc1nc2ccc(C(=O)N(C)Cc3cccc(-n4cccn4)c3)cc2o1 | i | 0.1 | 99.4 | 222.5 | -1.2 | -3.1 | . | .
COc1cc(NC(=O)c2ccccc2-c2ccccc2)cc(OC)c1OC | i | . | 77.9 | 213.5 | . | -4.1 | . | .
Cc1cc(=O)n2ccccc2c1C#N | + | 48.2* | 104.1 | 173.0 | 0.2 | -3.5 | 70.5* | 70.5*
COc1cc(/C=C/C(=O)Nc2ccc3[nH]c(=O)[nH]c3c2)cc(OC)c1OC | i | 0.9 | 96.9 | 303.8 | -0.6 | -1.8 | . | .
Cc1c(NS(=O)(=O)c2cc(C(=O)NCc3ccco3)cc(Cl)c2Cl)c(=O)n(-c2ccccc2)n1C | i | 0.2 | 76.0 | 236.3 | 1.3 | -3.4 | . | .
NC(=O)COc1ccc(Nc2nnc(-c3ccc(O)cc3)c3ccccc23)cc1 | i | 0.6 | 90.2 | 207.0 | -0.4 | 0.7 | . | .
SMILES | Rce1 inhib | proKLK7 act | CR mimetic SO | T cell HTS | V-ATPase pHluor | MIN6 prolif | KLK7 act conf | EDANS-DABCYL int
COc1ccc(-c2c(C)oc3c(CN4CCCCC4C)c(O)ccc3c2=O)cc1OC (stereo unspecified) | i | 5.0 | 94.0 | 306.9 | -0.8 | -1.9 | . | .
COc1cccc(N2CCN(C(=O)c3cc4c(s3)-c3ccccc3OC4)CC2)c1 | i | 24.3* | 105.3 | 589.7 | -0.9 | -2.7 | 3.5 | 21.2*
COCCCNC(=O)c1c(N)n(-c2cccc(S(N)(=O)=O)c2)c2nc3ccccc3nc12 | i | 19.7* | 108.0 | 459.0 | 1.8 | -1.0 | -20.3 | -66.2
Cc1ccc(-c2nn(-c3ccc(F)cc3)cc2C(=O)N2CCN(C3CCS(=O)(=O)C3)CC2)cc1 (stereo unspecified) | . | 0.2 | 84.0 | 423.6 | 1.1 | 5.2 | . | .
Cc1cc2[nH]c(=O)c(=O)[nH]c2cc1S(=O)(=O)NC1CCCCC1C (stereo unspecified) | i | . | 103.5 | 179.3 | -1.5 | -3.2 | . | .
CCN(C(=O)COC(=O)c1cc(-c2ccccc2)nc2c1c(C)nn2-c1ccc(C)cc1)C1CCS(=O)(=O)C1 (stereo unspecified) | i | -0.4 | 84.8 | 153.3 | 3.5 | -4.4 | . | .
O=C(O)COc1ccc2nsnc2c1Cl | i | 19.5* | 112.7 | 474.0 | 1.6 | -0.3 | 26.8* | 23.7*
COc1ccc(-c2cc3ncnc(Cl)c3s2)cc1 | i | 27.4* | 96.8 | i | -2.0 | 0.0 | 4.5 | 2.6
O=c1c2cc(N3CCOCC3)ccc2[nH]c(=S)n1CCN1CCCC1 | i | 80.0* | 99.0 | 250.3 | -1.8 | -3.8 | 45.6* | 53.6*
CCOC(=O)CC(=O)CSc1nc2c(cc1C#N)CCCCC2 | i | 29.0* | 104.0 | 179.3 | -6.2 | -3.0 | 58.8* | 61.7*
Cc1ccc(C(=O)Nc2ccc(NC(=O)c3ccc(C)o3)cc2)o1 | i | 29.3* | 108.0 | 175.7 | 4.1 | -2.6 | 30.9* | 18.3*
COc1ccc(-c2nnc3sc(COc4ccccc4)nn23)cc1 | i | -0.4 | 105.5 | 312.9 | -0.6 | -1.1 | . | .
CC1(N=Cc2cc(Cl)ccc2O)COP(=O)(NC2CCCC2)OC1 (stereo unspecified) | . | 0.5 | . | . | 2.6 | . | . | .
CN(C)Cc1nnnn1-c1cccc(-n2nnnc2CN(C)C)c1 | i | 0.4 | 89.9 | 296.6 | -4.4 | 8.0 | . | .
